Laboratory results: PMC13570607 (European journal of medicinal chemistry, 2025)

Tests used:
TG2 = target: T1, TG2 (Homo sapiens, UniProt P21980); test: TG2 transamidase activity in protein lysates of treated SKOV3 cells; format: cell-based
T1 sequence (P21980 1-687): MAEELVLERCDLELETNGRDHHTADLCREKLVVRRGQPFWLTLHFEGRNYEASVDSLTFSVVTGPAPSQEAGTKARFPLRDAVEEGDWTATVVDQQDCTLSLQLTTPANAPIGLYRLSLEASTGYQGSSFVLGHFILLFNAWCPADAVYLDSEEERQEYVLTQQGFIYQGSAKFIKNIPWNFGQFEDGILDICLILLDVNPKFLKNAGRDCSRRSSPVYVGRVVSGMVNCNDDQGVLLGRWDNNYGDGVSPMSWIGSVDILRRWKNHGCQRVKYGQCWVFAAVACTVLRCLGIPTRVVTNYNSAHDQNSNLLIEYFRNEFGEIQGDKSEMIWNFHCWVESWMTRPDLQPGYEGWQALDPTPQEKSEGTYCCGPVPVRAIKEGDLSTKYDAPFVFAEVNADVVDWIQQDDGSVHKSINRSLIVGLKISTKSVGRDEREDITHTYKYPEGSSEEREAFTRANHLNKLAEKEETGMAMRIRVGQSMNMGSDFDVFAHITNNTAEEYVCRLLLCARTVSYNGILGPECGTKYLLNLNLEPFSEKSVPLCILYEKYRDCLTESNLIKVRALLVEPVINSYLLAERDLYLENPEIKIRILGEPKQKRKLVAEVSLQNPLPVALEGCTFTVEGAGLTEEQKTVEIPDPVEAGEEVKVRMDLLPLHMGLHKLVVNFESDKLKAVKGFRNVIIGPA
Method in brief: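 SKOV3 cells were treated with 10 μM test compound for 24 h, and lysates were assayed in a colorimetric transamidase kit. Controls were a reference TG2 inhibitor at 20 μM, VHL ligand at 10 μM, 50 mM EDTA, and lysates of TG2-knockdown or control-shRNA cells. Lysates were incubated with assay mixture for 30 min at 37 °C, then washed, including a 0.1 M NaOH wash. Detection used streptavidin-HRP (1:2000, 15 min, 37 °C), then HRP substrate for 5 min, stopped, and read at 450 nm.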

[1] = Hepatic microsomal stability; format: in vitro ADME; details: mouse liver microsomes 1 mg/mL; 1 μM compound; NADPH
Method in brief: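 Incubation buffer was 100 mM potassium phosphate, pH 7.4. The reaction was started with NADPH (1 mM final). Aliquots taken at 0, 5, 10, 20, 40 and 60 min were quenched in acetonitrile (5x v:v), filtered and analysed by LC-MS/MS. Data were log-transformed to give half-life and intrinsic clearance.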

[2] = Parallel Artificial Membrane Permeability Assay; format: in vitro ADME; details: 5 μM; 37 °C; 5 h
Method in brief: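 Passive permeability was measured on a pre-coated PAMPA plate. The donor (bottom) side held 0.02% BSA in PBS with compound added from DMSO solution. The receiver (top) side held 0.4% BSA in PBS. After 5 h at 37 °C, receiver samples were quantified by LC/MS/MS.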

Kinetic solubility = format: physicochemical; details: PBS pH 7.4; room temp 24 h
Method in brief: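 A 10 mM DMSO stock was diluted 1 μL into 99 μL PBS pH 7.4. It was held at room temperature for 24 h, filtered, and quantified by LC/MS/MS.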

Equilibrium solubility = format: physicochemical; details: PBS pH 7.4; 24 h
Method in brief: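 About 1-2 mg of dry compound was added to 1 mL PBS pH 7.4 in a test tube. The mixture was inverted for 24 h, then filtered, and the filtrate was quantified by LC/MS/MS.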

| Structure (SMILES) | TG2 enzymatic (transamidase) activity (TG2; 20 μM) | Microsomal Stability Clint [1] | Microsomal Stability T1/2 [1] | PAMPA Permeability [2] | Kinetic Solubility (Kinetic solubility) | Equilibrium Solubility (Equilibrium solubility) | TG2 enzymatic (transamidase) activity (TG2; 10 μM, 24 hours) |
| --- | --- | --- | --- | --- | --- | --- | --- |
| Cc1cc(N(C)C)nc(Nc2ccc(NC(=O)Cc3ccccc3)cc2)n1 [MT4] | no effect on transamidating activity | 46 µL/min/mg | 15.2 min | 2.60 10^−6 cm*s^−1 | 54.96 µM | 0.76 µM | – |
| Cc1ncsc1-c1ccc(CNC(=O)[C@@H]2C[C@@H](O)CN2C(=O)[C@@H](N)C(C)(C)C)cc1 [VHL ligand 1] | – | – | – | – | – | – | no effect on transamidating activity |
